Source: ChEMBL document CHEMBL3259712, “New 5-unsubstituted dihydropyridines with improved CaV1.3 selectivity as potential neuroprotective agents against ischemic injury” (J Med Chem, 2014)

Tests used:
SH-SY5Y [1] = assay: Neuroprotective activity against K+ induced Ca2+ overload in human SH-SY5Y cells assessed as protection at 5 uM after 24 hrs by MTT assay relative to control; format: functional
Outline: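 SH-SY5Y cells, 1 × 10⁵/well, 1% FBS medium, up to 13 passages. Compound diluted from 10⁻² M DMSO stock to 5 μM and co-incubated 24 h with 70 mM K⁺ (hypertonic); DMSO-only controls. MTT at 5 mg/mL for 2 h at 37 °C, read at 540 nm. % protection computed against basal as 100% survival and normalized to K⁺ toxicity; at least five cultures in triplicate.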

SH-SY5Y [2] = assay: Neuroprotective activity against rotenone-oligomycin A-induced oxidative stress in human SH-SY5Y cells assessed as survival at 5 uM co-incubated rot/oligo for 24 hrs by MTT assay (Rvb =65.6 +/- 1.3%); format: functional; conditions: read-out: Survival
SH-SY5Y [3] = assay: Neuroprotective activity against rotenone-oligomycin A-induced oxidative stress in human SH-SY5Y cells assessed as protection at 5 uM co-incubated rot/oligo for 24 hrs by MTT assay relative to control; format: functional
Outline: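 SH-SY5Y cells in 1% FBS medium co-incubated 24 h with compound and rotenone/oligomycin A (30/10 μM). Melatonin 0.3 μM was the positive control, and compounds were used at 5 μM. Viability by MTT reduction at 540 nm. % protection computed against basal as 100% and normalized to rot/olig toxicity; five to seven cultures in triplicate.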

SH-SY5Y [4] = assay: Neuroprotective activity against rotenone-oligomycin A-induced oxidative stress in human SH-SY5Y cells assessed as survival incubated with rot/oligo for 8 hrs followed by treated with compound at 5 uM for 16 hrs by MTT assay (Rvb =70.6 +/- 1.8%); format: functional; conditions: read-out: Survival
Outline: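 SH-SY5Y cells cultured 24 h, then exposed to rotenone/oligomycin A (30/10 μM) for 8 h at 37 °C. Stressor removed; compound in 1% FBS medium added for 16 h. DMSO-only control. MTT reduction (5 mg/mL, 2 h, 37 °C; OD 540 nm). Survival relative to untreated basal; mean ± SEM of five to seven cultures in triplicate.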

SH-SY5Y [5] = assay: Neuroprotective activity against rotenone-oligomycin A-induced oxidative stress in human SH-SY5Y cells assessed as protection incubated with rot/oligo for 8 hrs followed by treated with compound at 5 uM for 16 hrs by MTT assay relative to control; format: functional
Outline: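 SH-SY5Y cells cultured 24 h, then exposed to rotenone/oligomycin A (30/10 μM) for 8 h at 37 °C. Stressor was removed and cells incubated 16 h with compound in 1% FBS medium. Melatonin 0.3 μM was the positive control, and compounds were used at 5 μM. Viability by MTT; % protection against basal as 100%, normalized to rot/olig toxicity; five to seven cultures in triplicate.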

[6] = target: Voltage-dependent L-type calcium channel subunit alpha-1D (Homo sapiens, UniProt Q01668); assay: Inhibition of human Cav1.3 channel in human SH-SY5Y cells assessed as 70 mM K+ induced calcium elevation compound treated 15 mins before stimulus by Fluo-4/AM assay; format: cell-based
Outline: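 SH-SY5Y cells grown 2 days, loaded with 10 μM Fluo-4/AM for 1 h at 37 °C in serum-free medium, washed with Krebs-HEPES and held 15 min at room temperature. Compound applied 15 min before 70 mM KCl.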

[7] = target: Voltage-dependent L-type calcium channel subunit alpha-1C (Rattus norvegicus, UniProt P22002); assay: Inhibition of rat Cav1.2 channel in rat mesenteric artery assessed as relaxation of 70 mM K+ induced contraction; format: tissue-based; conditions: for inhibition (INH): rat
Outline: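 Third-order mesenteric artery segments (2 mm) from 6-month-old Wistar Kyoto rats on a wire myograph, isometric tension, Krebs−Henseleit at 37 °C, pH 7.4. Segments equilibrated, stretched to optimal diameter, tested with 120 mM KCl, endothelium checked with 10 μM acetylcholine.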

SH-SY5Y [8] = assay: Neuroprotective activity against K+ induced Ca2+ overload in human SH-SY5Y cells assessed as survival at 5 uM after 24 hrs by MTT assay (reference value: 52.1 +/- 3.5%); format: functional; conditions: read-out: Survival
[9] = Selectivity ratio of IC50 for human Cav1.3 channel to IC50 for rat Cav1.2 channel

Chain of Voltage-dependent L-type calcium channel subunit alpha-1D (Q01668 whole entry): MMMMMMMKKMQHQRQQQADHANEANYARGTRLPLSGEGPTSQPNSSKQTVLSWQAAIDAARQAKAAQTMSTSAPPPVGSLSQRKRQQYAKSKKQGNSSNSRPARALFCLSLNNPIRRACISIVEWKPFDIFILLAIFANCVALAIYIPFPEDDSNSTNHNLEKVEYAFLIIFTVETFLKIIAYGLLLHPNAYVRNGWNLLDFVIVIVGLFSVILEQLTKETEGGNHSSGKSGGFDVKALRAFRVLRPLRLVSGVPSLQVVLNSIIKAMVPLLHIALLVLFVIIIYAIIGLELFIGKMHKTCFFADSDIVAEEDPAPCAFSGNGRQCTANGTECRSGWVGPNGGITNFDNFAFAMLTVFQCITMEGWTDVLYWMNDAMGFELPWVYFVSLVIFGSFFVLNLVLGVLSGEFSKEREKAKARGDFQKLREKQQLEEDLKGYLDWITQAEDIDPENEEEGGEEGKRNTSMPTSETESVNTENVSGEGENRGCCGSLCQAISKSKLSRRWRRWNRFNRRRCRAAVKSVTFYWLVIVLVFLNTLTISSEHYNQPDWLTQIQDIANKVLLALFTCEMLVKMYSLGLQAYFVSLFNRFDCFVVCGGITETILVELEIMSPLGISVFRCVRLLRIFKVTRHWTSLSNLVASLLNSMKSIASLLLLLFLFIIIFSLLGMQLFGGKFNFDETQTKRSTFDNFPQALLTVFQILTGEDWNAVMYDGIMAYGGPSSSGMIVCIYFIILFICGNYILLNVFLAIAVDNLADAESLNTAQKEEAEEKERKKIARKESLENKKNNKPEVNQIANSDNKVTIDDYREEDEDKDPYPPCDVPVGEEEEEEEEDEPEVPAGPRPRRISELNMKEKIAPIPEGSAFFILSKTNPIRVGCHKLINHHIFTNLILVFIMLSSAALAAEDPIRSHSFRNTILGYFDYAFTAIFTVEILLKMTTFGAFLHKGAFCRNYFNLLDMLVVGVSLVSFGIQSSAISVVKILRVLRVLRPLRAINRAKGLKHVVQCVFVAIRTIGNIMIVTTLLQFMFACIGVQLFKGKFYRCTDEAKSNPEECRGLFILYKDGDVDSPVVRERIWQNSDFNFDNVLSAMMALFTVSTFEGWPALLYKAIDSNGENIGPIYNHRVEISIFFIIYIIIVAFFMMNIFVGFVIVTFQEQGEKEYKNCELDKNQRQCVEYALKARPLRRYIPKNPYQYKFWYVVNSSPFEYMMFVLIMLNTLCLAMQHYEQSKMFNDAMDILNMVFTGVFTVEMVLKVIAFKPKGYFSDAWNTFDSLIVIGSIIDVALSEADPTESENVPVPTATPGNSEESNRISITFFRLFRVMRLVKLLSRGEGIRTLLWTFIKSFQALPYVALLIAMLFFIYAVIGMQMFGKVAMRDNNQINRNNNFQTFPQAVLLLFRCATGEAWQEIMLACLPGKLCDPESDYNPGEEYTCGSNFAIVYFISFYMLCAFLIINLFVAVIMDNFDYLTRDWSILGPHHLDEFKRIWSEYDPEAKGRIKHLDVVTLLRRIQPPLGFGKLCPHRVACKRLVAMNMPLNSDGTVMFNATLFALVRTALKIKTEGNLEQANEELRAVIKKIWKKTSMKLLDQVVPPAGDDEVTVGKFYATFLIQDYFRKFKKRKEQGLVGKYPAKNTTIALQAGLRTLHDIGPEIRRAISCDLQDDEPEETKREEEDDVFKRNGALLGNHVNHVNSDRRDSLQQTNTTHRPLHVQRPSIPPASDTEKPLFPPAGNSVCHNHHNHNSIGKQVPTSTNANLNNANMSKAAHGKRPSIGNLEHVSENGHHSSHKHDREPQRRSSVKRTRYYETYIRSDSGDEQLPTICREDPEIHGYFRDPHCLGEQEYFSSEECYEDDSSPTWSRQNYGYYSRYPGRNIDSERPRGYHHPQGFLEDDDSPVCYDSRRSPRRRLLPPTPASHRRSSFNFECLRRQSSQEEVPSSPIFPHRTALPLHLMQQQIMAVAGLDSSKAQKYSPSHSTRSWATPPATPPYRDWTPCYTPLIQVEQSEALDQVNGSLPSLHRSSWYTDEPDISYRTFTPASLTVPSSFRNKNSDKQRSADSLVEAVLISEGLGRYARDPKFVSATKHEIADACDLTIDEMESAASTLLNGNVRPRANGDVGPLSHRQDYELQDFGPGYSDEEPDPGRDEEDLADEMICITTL
Chain of Voltage-dependent L-type calcium channel subunit alpha-1C (P22002 whole entry): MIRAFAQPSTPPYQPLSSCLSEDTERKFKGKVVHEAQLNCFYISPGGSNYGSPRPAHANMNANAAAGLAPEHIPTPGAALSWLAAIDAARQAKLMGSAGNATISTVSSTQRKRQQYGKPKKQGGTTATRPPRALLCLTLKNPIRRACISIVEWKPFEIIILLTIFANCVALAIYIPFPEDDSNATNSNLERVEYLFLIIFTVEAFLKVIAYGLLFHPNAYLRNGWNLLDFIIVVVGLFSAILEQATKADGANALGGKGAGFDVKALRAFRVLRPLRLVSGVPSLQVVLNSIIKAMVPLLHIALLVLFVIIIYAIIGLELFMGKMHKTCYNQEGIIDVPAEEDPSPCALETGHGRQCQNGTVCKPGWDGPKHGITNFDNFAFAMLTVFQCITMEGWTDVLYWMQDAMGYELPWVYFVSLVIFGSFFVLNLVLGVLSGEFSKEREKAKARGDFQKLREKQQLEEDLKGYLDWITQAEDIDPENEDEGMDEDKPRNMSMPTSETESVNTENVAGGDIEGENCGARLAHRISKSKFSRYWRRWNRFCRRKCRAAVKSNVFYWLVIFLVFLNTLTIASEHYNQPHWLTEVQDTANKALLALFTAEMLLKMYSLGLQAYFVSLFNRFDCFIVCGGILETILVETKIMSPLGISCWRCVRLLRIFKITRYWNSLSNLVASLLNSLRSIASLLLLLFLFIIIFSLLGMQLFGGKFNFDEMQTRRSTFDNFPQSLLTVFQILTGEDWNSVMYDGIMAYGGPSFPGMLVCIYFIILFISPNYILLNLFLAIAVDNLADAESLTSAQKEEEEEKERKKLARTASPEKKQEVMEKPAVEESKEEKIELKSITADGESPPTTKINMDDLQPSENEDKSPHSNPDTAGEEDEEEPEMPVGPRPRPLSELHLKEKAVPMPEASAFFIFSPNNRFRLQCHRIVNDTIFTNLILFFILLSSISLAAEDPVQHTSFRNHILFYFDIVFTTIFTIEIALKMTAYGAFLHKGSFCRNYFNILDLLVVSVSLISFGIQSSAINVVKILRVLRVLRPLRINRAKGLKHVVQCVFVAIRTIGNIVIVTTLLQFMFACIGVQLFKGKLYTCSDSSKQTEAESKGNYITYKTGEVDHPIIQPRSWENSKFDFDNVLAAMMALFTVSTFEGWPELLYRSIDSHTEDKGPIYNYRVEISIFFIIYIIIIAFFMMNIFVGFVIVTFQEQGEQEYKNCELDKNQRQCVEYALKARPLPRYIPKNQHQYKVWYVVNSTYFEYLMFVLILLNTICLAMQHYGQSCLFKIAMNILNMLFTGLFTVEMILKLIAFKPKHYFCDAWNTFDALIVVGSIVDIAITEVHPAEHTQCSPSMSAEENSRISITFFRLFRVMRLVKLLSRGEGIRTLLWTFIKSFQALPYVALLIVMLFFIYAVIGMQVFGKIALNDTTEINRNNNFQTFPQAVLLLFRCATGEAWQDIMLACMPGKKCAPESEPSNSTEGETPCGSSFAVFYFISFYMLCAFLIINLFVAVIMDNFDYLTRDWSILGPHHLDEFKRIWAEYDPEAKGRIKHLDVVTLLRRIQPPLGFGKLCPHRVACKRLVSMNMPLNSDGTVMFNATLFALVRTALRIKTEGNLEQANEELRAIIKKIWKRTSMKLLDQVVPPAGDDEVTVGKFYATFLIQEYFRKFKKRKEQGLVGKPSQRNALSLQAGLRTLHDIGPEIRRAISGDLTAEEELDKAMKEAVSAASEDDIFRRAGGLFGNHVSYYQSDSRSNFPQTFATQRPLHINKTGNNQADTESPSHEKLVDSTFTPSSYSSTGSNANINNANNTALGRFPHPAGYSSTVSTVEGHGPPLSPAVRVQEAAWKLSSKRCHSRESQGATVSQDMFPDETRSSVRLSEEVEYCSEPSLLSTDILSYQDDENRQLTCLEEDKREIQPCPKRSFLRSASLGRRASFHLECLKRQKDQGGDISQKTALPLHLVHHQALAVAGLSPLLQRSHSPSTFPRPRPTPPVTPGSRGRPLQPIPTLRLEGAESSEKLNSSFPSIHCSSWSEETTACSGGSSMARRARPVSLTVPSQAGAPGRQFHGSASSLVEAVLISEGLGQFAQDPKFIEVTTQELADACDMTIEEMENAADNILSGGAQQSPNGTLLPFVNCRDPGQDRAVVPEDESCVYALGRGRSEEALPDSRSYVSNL

## C=CCOC(=O)C1=C(C)NC(c2ccc(Cl)cc2)=CC1c1ccccc1 (configuration not stated)
SH-SY5Y [1]
  Activity: 29.8%
SH-SY5Y [2]
  viability at 5 µM: 79.7%
SH-SY5Y [3]
  Activity: 41.5%
SH-SY5Y [4]
  viability at 5 µM: 84.3%
SH-SY5Y [5]
  Activity: 44.1%
[6]
  IC50: 18.5 µM
[7]
  inhibition (INH): Dose-dependent effect
SH-SY5Y [8]
  viability at 5 µM: 68.7%

## CC1=C(C(=O)SC(C)(C)C)C(c2ccc(Br)cc2)C=C(c2ccc(C)cc2)N1 (configuration not stated)
SH-SY5Y [1]
  Activity: 34.5%
SH-SY5Y [2]
  viability at 5 µM: 85.7%
SH-SY5Y [3]
  Activity: 57.9%
SH-SY5Y [4]
  viability at 5 µM: 74.2%
SH-SY5Y [5]
  Activity: 12.3%
[6]
  IC50: 59.6 µM
[7]
  inhibition (INH): Dose-dependent effect
SH-SY5Y [8]
  viability at 5 µM: 67.2%

## CC1=C(C(=O)SC(C)(C)C)C(c2ccc(C)cc2)C=C(c2ccc(C)cc2)N1 (configuration not stated)
SH-SY5Y [1]
  Activity: 36.2%
SH-SY5Y [2]
  viability at 5 µM: 79.9%
SH-SY5Y [3]
  Activity: 36.2%
[6]
  IC50: > 100 µM
SH-SY5Y [8]
  viability at 5 µM: 69.9%

## CCOC(=O)C1=C(C)NC(c2ccccc2)=CC1c1ccccc1 (configuration not stated)
SH-SY5Y [1]
  Activity: 34.6%
SH-SY5Y [2]
  viability at 5 µM: 78.4%
SH-SY5Y [3]
  Activity: 32.5%
[6]
  IC50: 18.7 µM
SH-SY5Y [8]
  viability at 5 µM: 67.6%

## CCOC(=O)C1=C(C)NC(c2ccccc2)=CC1c1ccc([N+](=O)[O-])cc1 (configuration not stated)
SH-SY5Y [1]
  Activity: 23.5%
SH-SY5Y [2]
  viability at 5 µM: 64.6%
[6]
  IC50: 12.2 µM
SH-SY5Y [8]
  viability at 5 µM: 64.6%

## CCOC(=O)C1=C(C)NC(c2ccc(Cl)cc2)=CC1c1ccccc1 (configuration not stated)
SH-SY5Y [1]
  Activity: 36.6%
SH-SY5Y [2]
  viability at 5 µM: 82.7%
SH-SY5Y [3]
  Activity: 46.2%
[6]
  IC50: 9.3 µM
SH-SY5Y [8]
  viability at 5 µM: 69.4%

## CC1=C(C(=O)SC(C)(C)C)C(c2ccccc2)C=C(c2ccccc2)N1 (configuration not stated)
SH-SY5Y [1]
  Activity: 34.1%
SH-SY5Y [2]
  viability at 5 µM: 79.5%
SH-SY5Y [3]
  Activity: 39.6%
[6]
  IC50: 95.8 µM
[7]
  inhibition (INH): Dose-dependent effect
SH-SY5Y [8]
  viability at 5 µM: 68%

## CCOC(=O)C1=C(C)NC(c2ccco2)=CC1c1ccc(C)cc1 (configuration not stated)
SH-SY5Y [1]
  Activity: 32%
SH-SY5Y [2]
  viability at 5 µM: 78%
SH-SY5Y [3]
  Activity: 36.6%
SH-SY5Y [4]
  viability at 5 µM: 79.9%
SH-SY5Y [5]
  Activity: 33.2%
[6]
  IC50: 55.5 µM
[7]
  inhibition (INH): Dose-dependent effect
SH-SY5Y [8]
  viability at 5 µM: 68.5%

## CC(=O)C1=C(C)NC(c2ccccc2)=CC1c1ccccc1 (configuration not stated)
SH-SY5Y [1]
  Activity: 32.5%
SH-SY5Y [2]
  viability at 5 µM: 87.3%
SH-SY5Y [3]
  Activity: 61.9%
SH-SY5Y [4]
  viability at 5 µM: 76.7%
SH-SY5Y [5]
  Activity: 21.7%
[6]
  IC50: 27.1 µM
[7]
  inhibition (INH): Dose-dependent effect
SH-SY5Y [8]
  viability at 5 µM: 67.4%

## CCOC(=O)C1=C(C)NC(c2ccc(Cl)cc2)=CC1c1ccc(Cl)cc1 (configuration not stated)
SH-SY5Y [1]
  Activity: 24.8%
SH-SY5Y [2]
  viability at 5 µM: 69.9%
SH-SY5Y [3]
  Activity: 11.9%
[6]
  IC50: 28.4 µM
[7]
  inhibition (INH): Dose-dependent effect
SH-SY5Y [8]
  viability at 5 µM: 65.1%

## COc1ccc(C2C=C(c3ccccc3)NC(C)=C2C(=O)SC(C)(C)C)cc1 (configuration not stated)
SH-SY5Y [1]
  Activity: 31.3%
SH-SY5Y [2]
  viability at 5 µM: 82.3%
SH-SY5Y [3]
  Activity: 45.7%
SH-SY5Y [4]
  viability at 5 µM: 81.8%
SH-SY5Y [5]
  Activity: 38.6%
[6]
  IC50: 26.8 µM
[7]
  inhibition (INH): Dose-dependent effect
SH-SY5Y [8]
  viability at 5 µM: 66.7%

## CCOC(=O)C1=C(C)NC(c2ccc(C)cc2)=CC1c1ccccc1[N+](=O)[O-] (configuration not stated)
SH-SY5Y [1]
  Activity: 22.1%
SH-SY5Y [2]
  viability at 5 µM: 69.9%
SH-SY5Y [3]
  Activity: 11.7%
[6]
  IC50: 44.1 µM
SH-SY5Y [8]
  viability at 5 µM: 62.9%

## CC1(C)CC(=O)C2=C(C1)NC(c1ccccc1)=CC2c1ccccc1 (configuration not stated)
SH-SY5Y [1]
  Activity: 21.4%
SH-SY5Y [2]
  viability at 5 µM: 74.6%
SH-SY5Y [3]
  Activity: 26.9%
[6]
  IC50: 2.8 µM
  inhibition: 79%
[7]
  IC50: 0.34 µM
  inhibition (INH): Dose-dependent effect
[9]
  Ratio IC50: 8.3
SH-SY5Y [8]
  viability at 5 µM: 64%

## CCOC(=O)C1=C(CC)NC(c2ccccc2)=CC1c1ccccc1 (configuration not stated)
SH-SY5Y [1]
  Activity: 31.4%
SH-SY5Y [2]
  viability at 5 µM: 77.4%
SH-SY5Y [3]
  Activity: 32.8%
[6]
  IC50: 12.8 µM
SH-SY5Y [8]
  viability at 5 µM: 67.3%

## CCOC(=O)C1=C(C)NC(c2ccccc2)=CC1c1ccc(OC)cc1 (configuration not stated)
SH-SY5Y [1]
  Activity: 34.1%
SH-SY5Y [2]
  viability at 5 µM: 81.3%
SH-SY5Y [3]
  Activity: 46.2%
SH-SY5Y [4]
  viability at 5 µM: 83.5%
SH-SY5Y [5]
  Activity: 42%
[6]
  IC50: 29.8 µM
[7]
  inhibition (INH): Dose-dependent effect
SH-SY5Y [8]
  viability at 5 µM: 69.4%

## CCOC(=O)C1=C(C)NC(c2ccc(Cl)cc2)=CC1c1ccccc1[N+](=O)[O-] (configuration not stated)
SH-SY5Y [1]
  Activity: 13.7%
SH-SY5Y [2]
  viability at 5 µM: 60%
[6]
  IC50: 57.1 µM
SH-SY5Y [8]
  viability at 5 µM: 59.3%

## O=C1CCCC2=C1C(c1ccccc1)C=C(c1ccccc1)N2 (configuration not stated)
SH-SY5Y [1]
  Activity: 28.2%
SH-SY5Y [2]
  viability at 5 µM: 80.3%
SH-SY5Y [3]
  Activity: 39.8%
[6]
  IC50: 24 µM
SH-SY5Y [8]
  viability at 5 µM: 66.4%

## CC1=C(C(=O)SC(C)(C)C)C(c2ccc(C)cc2)C=C(c2ccccc2)N1 (configuration not stated)
SH-SY5Y [1]
  Activity: 30.4%
SH-SY5Y [2]
  viability at 5 µM: 83.3%
SH-SY5Y [3]
  Activity: 49.4%
SH-SY5Y [4]
  viability at 5 µM: 83.4%
SH-SY5Y [5]
  Activity: 43.3%
[6]
  IC50: 56.2 µM
SH-SY5Y [8]
  viability at 5 µM: 67.4%

## CCOC(=O)C1=C(C)NC(c2ccc(Cl)cc2)=CC1c1cccc(OC)c1 (configuration not stated)
SH-SY5Y [1]
  Activity: 40.1%
SH-SY5Y [2]
  viability at 5 µM: 81.9%
SH-SY5Y [3]
  Activity: 47.8%
SH-SY5Y [4]
  viability at 5 µM: 76.6%
SH-SY5Y [5]
  Activity: 20.5%
[6]
  IC50: 15.1 µM
  inhibition: 48%
SH-SY5Y [8]
  viability at 5 µM: 72.7%

## CCCC1=C(C(=O)OCC)C(c2ccccc2)C=C(c2ccccc2)N1 (configuration not stated)
SH-SY5Y [1]
  Activity: 23.3%
SH-SY5Y [2]
  viability at 5 µM: 80.5%
SH-SY5Y [3]
  Activity: 42.9%
SH-SY5Y [4]
  viability at 5 µM: 80.6%
SH-SY5Y [5]
  Activity: 34.8%
[6]
  IC50: 9.9 µM
SH-SY5Y [8]
  viability at 5 µM: 65.4%

## CCOC(=O)C1=C(C)NC(c2ccc(C)cc2)=CC1c1cccs1 (configuration not stated)
SH-SY5Y [1]
  Activity: 50.7%
SH-SY5Y [2]
  viability at 5 µM: 81.9%
SH-SY5Y [3]
  Activity: 45.3%
SH-SY5Y [4]
  viability at 5 µM: 77.5%
SH-SY5Y [5]
  Activity: 25.6%
[6]
  IC50: 14.9 µM
  inhibition: 36%
SH-SY5Y [8]
  viability at 5 µM: 75.6%
